# Source: PubChem BioAssay
# SR-BI DiI-HDL act: SR-BI HDL lipid transfer activation. AID 504775. CHO ldlA[mSR-BI] cells, DiI-HDL uptake fluorescence, 3 h; 100 = double the neutral-control signal. actives 0.096% (n = 320,000). activation, % at 12.5 µM;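 active = mean replicate activation of at least 60% and every replicate at or above 60%; inconclusive = mean or all-replicate condition met, but not both; inactive = mean below 60% and not all replicates reaching 60%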
#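 Test system: SR-BI-overexpressing, LDLR-lacking CHO cells; Medium: Ham's F12 with 0.5% BSA, HEPES 25 mM, pH 7.4; Schedule: 3 h, 37 °C; Technique: bottom-read fluorescence, 550/595 nm.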
# Glyco luc inh: N-linked glycosylation inhibition | D54 ERlucT glycosylation luciferase reporter, 24 h; percent of 100 nM tunicamycin response | reporter increase, % at 12.5 µM | AID 588692 | actives 0.23% (n = 360,000);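 active = mean luciferase reporter signal, scaled so untreated is 0 and the glycosylation-blocking control 100, at or above a set limit in every replicate; inconclusive = mean reaches the limit but not every replicate does; inactive = mean below the limit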;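 also: luciferase carries N-glycosylation sites so blocking glycosylation raises the light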
# SR-BI HDL uptake: blocks mouse SR-BI lipid uptake from DiI-HDL; Q61009; ldlA[mSR-BI] CHO cells, DiI-HDL uptake fluorescence, 3 h; inhibition, % at 12.5 µM; actives 0.96% (n = 320,000); AID 488896;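 active = mean replicate inhibition of at least 70% and a set share of replicates each scoring 70 or more; inconclusive = meets just one of the two criteria; inactive = fails both criteria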
# Target sequence (Q61009 whole entry, looked up): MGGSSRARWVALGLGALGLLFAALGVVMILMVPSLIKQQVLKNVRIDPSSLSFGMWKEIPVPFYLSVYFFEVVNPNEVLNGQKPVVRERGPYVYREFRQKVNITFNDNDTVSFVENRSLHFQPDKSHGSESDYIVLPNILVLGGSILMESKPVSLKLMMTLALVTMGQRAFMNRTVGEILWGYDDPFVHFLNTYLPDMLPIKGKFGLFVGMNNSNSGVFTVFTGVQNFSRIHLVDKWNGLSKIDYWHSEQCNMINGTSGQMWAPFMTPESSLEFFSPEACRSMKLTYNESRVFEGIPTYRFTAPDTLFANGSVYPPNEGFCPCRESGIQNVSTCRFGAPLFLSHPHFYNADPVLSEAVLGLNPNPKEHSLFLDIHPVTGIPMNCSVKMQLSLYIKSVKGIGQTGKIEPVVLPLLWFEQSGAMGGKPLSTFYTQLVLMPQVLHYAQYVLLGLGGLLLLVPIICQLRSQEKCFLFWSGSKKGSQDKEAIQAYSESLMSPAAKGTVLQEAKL
# Env fusion inh: blocks HIV Env-driven cell-cell fusion; AID 651610; actives 1.1% (n = 360,000); inhibition, % at 12.3 µM; HeLa-JRFL Env/CEM21 cell fusion, luciferase;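 active = mean replicate inhibition score of at least 50 and every replicate individually at or above 50; inconclusive = only one of the two criteria met; inactive = mean below 50 and not all replicates reaching 50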
# PglD inh: blocks C. jejuni PglD acetyltransferase activity. actives 0.098% (n = 360,000). inhibition, % at 12.5 µM. purified PglD enzyme, DTNB colorimetric CoA detection; in the data active = inhibition above about 16%, passing the limit was not always enough; inconclusive = no clear call, values can overlap the other calls
# Rtt109 HAT inh: C. albicans Rtt109 histone acetyltransferase inhibition. Q5AAJ8. purified Rtt109/Vps75, ThioGlo CoA-SH fluorescence, 4 h. inhibition, % at 34.9 µM. actives 0.16% (n = 330,000). AID 540336;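 active = inhibition of at least 50% in every replicate; inconclusive = best replicate reaches 50% inhibition but some replicates fall short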
# DiI quench: quenches DiI-HDL fluorescence, an SR-BI assay artifact; shares compounds with SR-BI HDL uptake; cell-free DiI-HDL fluorescence quenching, 30 min; AID 540326; actives 20% (n = 470); AC50, µM (doses to about 35 µM);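 active = quenching, a falling signal, with AC50 below a set limit tied to the top valid dose, actives reach about 32 µM in these data; inconclusive = no clear call, values can overlap the other calls; inactive = rising signal, and the rest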
# A number is an active result; - = inactive; ? = inconclusive; . = no result shown. Sampled rows, rich in hits. Any-hit rate of the full collection: about 1.9%.
SMILES,SR-BI DiI-HDL act,Glyco luc inh,SR-BI HDL uptake,Env fusion inh,PglD inh,Rtt109 HAT inh,DiI quench
Cc1ccc(-c2cc(C(=O)Nc3sc4c(c3C(=O)NCc3ccco3)CCC4)[nH]n2)c(O)c1,-,-,82.6,-,-,-,-
CN(C1CCCC1)C1CCN(C(=O)CNC(=O)/C=C/c2ccccc2)CC1,-,-,-,.,.,-,.
Cc1ccc(-c2cc(C(F)F)n3ncc(C(=O)N4CCN(c5cccc(C)c5C)CC4)c3n2)cc1,-,-,-,.,-,-,-
CCCNC(=O)C1(C)CCCN(C(=O)c2ccc3c(c2)CCO3)C1 (stereo not given),.,-,.,-,-,.,.
CO[C@H]1CN(C)C(=O)c2cc(NS(=O)(=O)c3ccccc3)ccc2OC[C@@H](C)N(Cc2ccccn2)C[C@H]1C,.,.,.,-,-,.,.
COCCn1c(SCC(=O)Nc2ccccc2F)nc2c([nH]c3ccccc32)c1=O,-,.,-,-,-,-,.
CC(=O)c1ccc(N2CCN(C(=O)c3cc(-c4cccnc4)nc4ccc(Br)cc34)CC2)cc1,-,-,-,-,-,-,-
O=C(Nc1ccc(N2CCCCC2)cc1)c1ccc([N+](=O)[O-])o1,-,-,-,-,-,-,.
O=C(Nc1ccccc1)NC1CC2CCC(C1)N2Cc1nnnn1Cc1ccc2c(c1)OCO2 (stereo not given),-,-,?,-,-,-,-
Cc1ccc(S(=O)(=O)N(C)C[C@H]2OCCCC[C@H](C)Oc3ccc(NC(=O)C4CCCCC4)cc3C(=O)N([C@@H](C)CO)C[C@@H]2C)cc1,.,.,.,-,-,.,.
CC(=O)Nc1ccc(NC(=O)c2csc([C@@H]3C[C@H](O)[C@@H](CO)O3)n2)cc1,.,-,.,-,-,.,.
Cc1cc(C)cc(N2CN=C3SCC(=O)N3C2)c1,-,-,?,.,-,-,-
O=C(c1ccc(S(=O)(=O)NCc2ccco2)cc1)N1CCN(Cc2ccc3c(c2)OCO3)CC1,-,-,?,-,-,-,-
Cc1ccccc1CN1CCN(C(=O)c2ccc(S(=O)(=O)NCc3ccco3)cc2)CC1,-,-,-,-,-,-,-
CCOc1ccccc1NC(=O)C(CC(C)C)NC(=O)C1CCCCC1 (stereo not given),-,-,-,-,-,-,.
COc1ccc(CCN2CC(C(=O)NCc3cc(C(C)C)no3)CCC2=O)cc1 (stereo not given),-,-,-,-,-,-,-
COCCCNc1nc2c(-c3cccc(C)c3)nnn2c2ccccc12,-,-,103.1,.,-,-,-
CCOC(=O)N1CCN(C(=O)CCN2C(=O)/C(=C\c3cccc(OC)c3)SC2=S)CC1,.,-,.,-,-,-,.
O=C(/C=C/Nc1ccccc1)c1ccccc1,-,-,-,.,-,-,.
COc1ccc(CN2CCN(C(=O)c3ccc(S(=O)(=O)NCc4ccco4)cc3)CC2)cc1F,-,-,?,-,.,-,-
COc1ccc(OC)c(CCNC(=O)c2ccc3c(c2)N(Cc2ccc(F)cc2)CCS3)c1,-,-,81.8,.,-,-,-
CCC1CCCCN1C(=O)CSc1nnc(-c2ccco2)o1 (stereo not given),-,-,76.5,-,-,-,-
CC(=O)c1ccc(-c2ccc(C(=O)Nc3nc(C)c(C(C)=O)s3)o2)cc1,-,-,-,.,-,-,-
C[C@H](CO)N1C[C@H](C)[C@H](CN(C)S(=O)(=O)c2ccc(F)cc2)Oc2ccc(NC(=O)Nc3cccc4ccccc34)cc2C1=O,.,.,.,-,-,.,.
O=C(Cc1ccccc1)NCCCc1ccccc1,-,-,-,.,-,-,.
SMILES,SR-BI DiI-HDL act,Glyco luc inh,SR-BI HDL uptake,Env fusion inh,PglD inh,Rtt109 HAT inh,DiI quench
CO[C@@H]1CN(C)C(=O)c2ccc(NC(C)=O)cc2OC[C@H](C)N(Cc2cncnc2)C[C@H]1C,.,.,.,-,-,.,.
COc1ccc(OC)c2sc(NC(=O)c3ccc(Br)s3)nc12,-,-,-,.,-,-,.
O=C1c2ccccc2C(=O)c2c1cccc2-n1nnc2ccccc21,-,-,-,-,-,-,.
COc1ccc(/C=N/NC(=O)c2cccc([N+](=O)[O-])c2)cc1O,-,-,-,-,.,.,.
Cc1noc(C)c1NC(=O)N(C)C[C@@H]1OCCCC[C@@H](C)Oc2ccc(N(C)C)cc2C(=O)N([C@H](C)CO)C[C@@H]1C,.,.,.,-,.,.,.
Nc1c(-c2cccs2)cnn1-c1nc(-c2ccc(F)cc2)cs1,-,-,74.1,-,-,-,-
O=C(C1CC1)N1C[C@@H]2[C@H](c3ccccc31)[C@H](CO)N2C(=O)c1ccccn1,.,.,.,.,-,.,.
CCO[C@H]1OC(C(=O)N2CCCC2)=C[C@@H](c2ccc(Br)cc2)[C@@H]1CCCO,.,.,.,-,-,.,.
CO[C@H]1O[C@H](CO)[C@@H](OC(=O)Nc2ccc3c(c2)OCO3)[C@H](OC(=O)Nc2ccccc2)[C@H]1OC(=O)Nc1ccccc1,.,.,.,-,-,.,.
CCCCN(Cc1ccccc1)c1ncnc2nc[nH]c12,-,-,74.3,.,-,-,-
CC(C)CC#Cc1ccc2c(c1)O[C@H](CN(C)S(C)(=O)=O)[C@@H](C)CN([C@@H](C)CO)S2(=O)=O,.,.,.,-,-,.,.
CCOC(=O)C(C)(C)Sc1nc2c(cnn2-c2ccc(F)cc2)c(=O)[nH]1,-,-,76.6,-,-,-,-
COc1cc(OC)cc(C(=O)N[C@H](C(=O)Nc2nc(-c3cc(OC)ccc3OC)cs2)C(C)C)c1,-,-,?,-,.,-,-
CC(C)CN(CC(C)C)C(=O)COn1nnc2ccc(S(=O)(=O)N3CCOCC3)cc21,-,-,70.4,-,-,-,-
COc1ccccc1Nc1nc(-c2c(C)[nH]c3ccccc23)cs1,-,-,71.7,-,.,-,5.61µM
Cc1ccc2nc(-c3ccccc3)cc(C(=O)N3CCN(c4ccccc4O)CC3)c2c1,-,-,-,-,-,-,-
COc1ccc(CCNC(=O)c2ccc3c(c2)N(Cc2ccc(F)cc2)CCS3)c(OC)c1,-,-,82.0,-,-,-,-
CC(C)=CCC[C@](C)(O[C@@H]1O[C@H](CO[C@@H]2O[C@H](CO)[C@@H](O)[C@H](O)[C@H]2O)[C@@H](O)[C@H](O)[C@H]1O)C1CC[C@]2(C)C1C(=O)CC1[C@@]3(C)CC[C@H](O[C@H]4O[C@@H](CO)[C@H](O)[C@@H](O)[C@@H]4O)C(C)(C)C3CC[C@]12C (stereo not given in full),-,-,-,-,-,-,.
COc1ccc(S(=O)(=O)Nc2ccc3c(c2)C(=O)N([C@@H](C)CO)C[C@@H](C)[C@@H](CN(C)C(=O)CCC(F)(F)F)OCCCC[C@@H](C)O3)cc1,.,.,.,-,-,.,.
CCCC(=O)N1CCc2cc(-c3nc(N)sc3C)ccc21,-,-,74.6,-,-,-,-
